Laboratory results reported in ChEMBL document CHEMBL2150936, “Anticancer activity of small amphipathic β²,²-amino acid derivatives” (Eur J Med Chem, 2012).

Key:
[1] = tested on: SF-539; experiment: Cytotoxicity against human SF539 cells after 4 hrs by MTT assay; format: functional, cell-based; settings: SF-539, 4 h
[2] = tested on: Malme-3M; experiment: Cytotoxicity against human MALME-3M cells after 4 hrs by MTT assay; format: functional, cell-based
[3] = tested on: U-251; experiment: Cytotoxicity against human U251 cells after 4 hrs by MTT assay; format: functional, cell-based; settings: U-251, 4 h
[4] = tested on: NCI-H23; experiment: Cytotoxicity against human NCI-H23 cells after 4 hrs by MTT assay; format: functional, cell-based; settings: NCI-H23, 4 h
[5] = tested on: OVCAR-5; experiment: Cytotoxicity against human OVCAR5 cells after 4 hrs by MTT assay; format: functional, cell-based; settings: OVCAR-5, 4 h
[6] = tested on: Hs-578T; experiment: Cytotoxicity against human Hs578T cells after 4 hrs by MTT assay; format: functional, cell-based
[7] = tested on: SK-MEL-28; experiment: Cytotoxicity against human SK-MEL-28 cells after 4 hrs by MTT assay; format: functional, cell-based; settings: SK-MEL-28, 4 h
[8] = tested on: LOX IMVI; experiment: Cytotoxicity against human LOXIMVI cells after 4 hrs by MTT assay; format: functional, cell-based
[9] = tested on: SK-MEL-2; experiment: Cytotoxicity against human SK-MEL-2 cells after 4 hrs by MTT assay; format: functional, cell-based; settings: SK-MEL-2, 4 h
[10] = tested on: CAKI-1; experiment: Cytotoxicity against human CAKI-1 cells after 4 hrs by MTT assay; format: functional, cell-based; settings: CAKI-1, 4 h
[11] = tested on: OVCAR-3; experiment: Cytotoxicity against human OVCAR3 cells after 4 hrs by MTT assay; format: functional, cell-based; settings: OVCAR-3, 4 h
[12] = tested on: T47D; experiment: Cytotoxicity against human T47D cells after 4 hrs by MTT assay; format: functional, cell-based
[13] = tested on: RXF 393; experiment: Cytotoxicity against human RXF393 cells after 4 hrs by MTT assay; format: functional, cell-based; settings: RXF 393, 4 h
[14] = tested on: M14; experiment: Cytotoxicity against human M14 cells after 4 hrs by MTT assay; format: functional, cell-based; settings: M14, 4 h
[15] = tested on: Ramos; experiment: Selectivity index, ratio of EC50 for human RBC to IC50 for human Ramos cells; format: functional
Procedure, shortened: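 Ramos IC50 came from a 4 h MTT assay: cells at 4 × 10^5 cells/ml in serum-free RPMI-1640, compounds added at once, 37 °C, 2 h MTT, read at 590 nm. RBC EC50 came from hemoglobin release at 405 nm: 1% v/v washed human erythrocytes in PBS, 1 h at 37 °C, Triton X-100 reference. SI = RBC EC50 / Ramos IC50.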

[16] = tested on: NCI-H522; experiment: Cytotoxicity against human NCI-H522 cells after 4 hrs by MTT assay; format: functional, cell-based; settings: NCI-H522, 4 h
[17] = tested on: NCI-H460; experiment: Cytotoxicity against human NCI-H460 cells after 4 hrs by MTT assay; format: functional, cell-based; settings: NCI-H460, 4 h
[18] = tested on: UO-31; experiment: Cytotoxicity against human UO31 cells after 4 hrs by MTT assay; format: functional, cell-based; settings: UO-31, 4 h
[19] = tested on: UACC-257; experiment: Cytotoxicity against human UACC257 cells after 4 hrs by MTT assay; format: functional, cell-based; settings: UACC-257, 4 h
[20] = tested on: PC-3; experiment: Cytotoxicity against human PC3 cells after 4 hrs by MTT assay; format: functional, cell-based; settings: PC-3, 4 h
[21] = tested on: Ramos; experiment: Selectivity index, ratio of EC50 for human MRC5 cells to IC50 for human Ramos cells; format: functional
Procedure, shortened: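 Ramos cells were seeded at 4 × 10^5 cells/ml in serum-free RPMI-1640, and compounds in RPMI-1640 were added at once. MRC-5 fibroblasts were seeded at 1 × 10^5 cells/ml in MEM with 10% FBS, grown overnight, and the medium was then replaced with compound. Both were incubated 4 h at 37 °C, 5% CO2, then given MTT for 2 h. Formazan was dissolved in acidic isopropanol and read at 590 nm. Survival was expressed relative to the untreated medium control. SI = MRC-5 EC50 / Ramos IC50.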

[22] = tested on: NCI-H322M; experiment: Cytotoxicity against human NCI-H322M cells after 4 hrs by MTT assay; format: functional, cell-based
[23] = tested on: TK-10; experiment: Cytotoxicity against human TK10 cells after 4 hrs by MTT assay; format: functional, cell-based; settings: TK-10, 4 h
[24] = tested on: OVCAR-4; experiment: Cytotoxicity against human OVCAR4 cells after 4 hrs by MTT assay; format: functional, cell-based; settings: OVCAR-4, 4 h
[25] = tested on: SN12C; experiment: Cytotoxicity against human SN12C cells after 4 hrs by MTT assay; format: functional, cell-based
[26] = tested on: HOP-62; experiment: Cytotoxicity against human HOP62 cells after 4 hrs by MTT assay; format: functional, cell-based; settings: HOP-62, 4 h
[27] = tested on: K562; experiment: Cytotoxicity against human K562 cells after 4 hrs by MTT assay; format: functional, cell-based; settings: K562, 4 h
[28] = tested on: ACHN; experiment: Cytotoxicity against human ACHN cells after 4 hrs by MTT assay; format: functional, cell-based
[29] = tested on: HCT-15; experiment: Cytotoxicity against human HCT15 cells after 4 hrs by MTT assay; format: functional, cell-based; settings: HCT-15, 4 h
[30] = tested on: SK-MEL-5; experiment: Cytotoxicity against human SK-MEL-5 cells after 4 hrs by MTT assay; format: functional, cell-based; settings: SK-MEL-5, 4 h
[31] = tested on: NCI-H226; experiment: Cytotoxicity against human NCI-H226 cells after 4 hrs by MTT assay; format: functional, cell-based; settings: NCI-H226, 4 h
[32] = read-out: LC50 (the source's name)

`NCCNC(=O)C(CN)(Cc1ccc2ccccc2c1)Cc1ccc2ccccc2c1` was tested, and the IC50 [1] was 2.69 µM, the TGI [1] was 2.88 µM and the CC50 [1, 32] was 5.62 µM. It also gave an IC50 [2] of 3.89 µM, a TGI [2] of 3.8 µM and a CC50 [2, 32] of 7.24 µM. It also gave an IC50 [3] of 1.48 µM, a TGI [3] of 2.14 µM and a CC50 [3, 32] of 4.68 µM. For the same molecule, the IC50 [4] was 3.09 µM, the TGI [4] was 3.24 µM and the CC50 [4, 32] was 6.31 µM. For the same molecule, the IC50 [5] was 2.95 µM, the TGI [5] was 3.02 µM and the CC50 [5, 32] was 5.75 µM. The IC50 [6] was 3.63 µM, the TGI [6] was 3.47 µM and the CC50 [6, 32] was 7.94 µM. The IC50 [7] was 3.47 µM, the TGI [7] was 3.47 µM and the CC50 [7, 32] was 5.89 µM. It also gave an IC50 [8] of 0.62 µM, a TGI [8] of 1.7 µM and a CC50 [8, 32] of 4.37 µM. The IC50 [9] was 3.63 µM, the TGI [9] was 3.63 µM and the CC50 [9, 32] was 6.92 µM. The IC50 [10] was 2.75 µM, the TGI [10] was 3.02 µM and the CC50 [10, 32] was 6.17 µM. The IC50 [11] was 2.82 µM, the TGI [11] was 2.88 µM and the CC50 [11, 32] was 5.62 µM. For the same molecule, the IC50 [12] was 3.8 µM, the TGI [12] was 3.39 µM and the CC50 [12, 32] was 7.59 µM. For the same molecule, the IC50 [13] was 2.69 µM, the TGI [13] was 2.69 µM and the CC50 [13, 32] was 5.5 µM. It also gave an IC50 [14] of 3.16 µM, a TGI [14] of 3.24 µM and a CC50 [14, 32] of 6.03 µM. The “Selectivity Index” value [15] was 112, the IC50 [16] was 3.09 µM and the TGI [16] was 3.24 µM. The CC50 [16, 32] was 6.46 µM, the IC50 [17] was 0.33 µM and the TGI [17] was 0.51 µM. The CC50 [17, 32] was 1.7 µM, the IC50 [18] was 2.95 µM and the TGI [18] was 2.95 µM. For the same molecule, the CC50 [18, 32] was 6.03 µM, the IC50 [19] was 3.39 µM and the TGI [19] was 3.39 µM. For the same molecule, the CC50 [19, 32] was 5.89 µM, the IC50 [20] was 3.09 µM and the TGI [20] was 3.31 µM. For the same molecule, the CC50 [20, 32] was 6.61 µM, the “Selectivity Index” value [21] was 5.4 and the IC50 [22] was 3.09 µM. For the same molecule, the TGI [22] was 2.88 µM, the CC50 [22, 32] was 5.89 µM and the IC50 [23] was 3.09 µM. The TGI [23] was 3.16 µM, the CC50 [23, 32] was 6.03 µM and the IC50 [24] was 2.82 µM. For the same molecule, the TGI [24] was 2.82 µM, the CC50 [24, 32] was 5.37 µM and the IC50 [25] was 3.24 µM. The TGI [25] was 3.31 µM, the CC50 [25, 32] was 6.17 µM and the IC50 [26] was 2.82 µM. For the same molecule, the TGI [26] was 2.88 µM, the CC50 [26, 32] was 5.62 µM and the IC50 [27] was 0.32 µM. The TGI [27] was 0.62 µM, the IC50 [28] was 2.75 µM and the TGI [28] was 2.88 µM. The CC50 [28, 32] was 5.5 µM, the IC50 [29] was 0.79 µM and the TGI [29] was 1.91 µM. For the same molecule, the CC50 [29, 32] was 5.01 µM, the IC50 [30] was 2.82 µM and the TGI [30] was 3.02 µM. The CC50 [30, 32] was 5.62 µM, the IC50 [31] was 3.31 µM and the TGI [31] was 3.39 µM. The CC50 [31, 32] was 7.24 µM.
